# Most compounds without a hit are left out; they make up all but 2.2% or so of the library.
# FGF22 binding – shifts melting point of recombinant human FGF22. Q9HCT0. recombinant FGF22 thermal shift, SYPRO orange fluorescence; percent of sucrose octasulfate shift, DMSO zero. activity (Tm shift, normalised), % at 9.99 µM. actives 1.5% (n = 340,000). AID 651658;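 active means mean Tm shift, scaled 0 neutral to 100 positive control, at about 1.3% or above, every replicate too, limit read from the data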
# Target sequence (Q9HCT0 whole entry, looked up): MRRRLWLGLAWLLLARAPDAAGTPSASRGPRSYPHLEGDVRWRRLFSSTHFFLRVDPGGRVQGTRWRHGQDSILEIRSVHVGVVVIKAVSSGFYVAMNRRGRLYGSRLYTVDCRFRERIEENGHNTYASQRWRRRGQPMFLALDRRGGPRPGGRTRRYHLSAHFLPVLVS
# F508del corr – correctors of CFTR F508del function in bronchial epithelial cells. activity (quench increase), % at 7.58 µM. actives 0.36% (n = 350,000). CFBE cells, YFP halide quenching; stimulated with forskolin plus potentiator P3; % fluorescence drop versus neutral controls;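 active means mean added fluorescence quench of at least 8% versus neutral control, with both replicates also reaching 8%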;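 further: cells transiently co-express mutant CFTR-F508del with the halide-sensitive YFP; corrector assay measuring rescue of mutant channel to the surface after 24 h compound exposure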
# S100A4 MyoIIA – S100A4-myosin IIA interaction inhibition; P26447; S100A4/TAMRA-MyoIIA peptide fluorescence polarization; inhibition, % at 10.7 µM; actives 0.14% (n = 360,000);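 active means mean inhibition of at least 70% across replicates, with every replicate also reaching that level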
# Target sequence (P26447 whole entry, looked up): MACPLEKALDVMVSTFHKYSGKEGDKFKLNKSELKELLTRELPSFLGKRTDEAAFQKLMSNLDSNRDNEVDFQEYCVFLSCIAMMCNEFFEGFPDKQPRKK
#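 Test system: S100A4 monomer protein. Medium: HEPES buffer with Ca2+, pH 7.2. Reagent: fluorescent myosin IIA peptide, 5 nM. Compound dosing: single-point compound testing. Timing: 5 min between mix addition and reading. Benchmarks: DMSO neutral and TFP positive wells.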
# dFosB act-1 – mouse delta FosB homodimer activation. P13346. purified delta FosB, TAMRA-CDK5 oligo fluorescence polarization; percent of positive-control signal above neutral wells. activation, % at 25 µM. actives 0.99% (n = 340,000);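 active means mean activation above about 17%, with every replicate also reaching it, limit read from the data, passing the limit was not always enough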
# Target sequence (P13346 whole entry, looked up): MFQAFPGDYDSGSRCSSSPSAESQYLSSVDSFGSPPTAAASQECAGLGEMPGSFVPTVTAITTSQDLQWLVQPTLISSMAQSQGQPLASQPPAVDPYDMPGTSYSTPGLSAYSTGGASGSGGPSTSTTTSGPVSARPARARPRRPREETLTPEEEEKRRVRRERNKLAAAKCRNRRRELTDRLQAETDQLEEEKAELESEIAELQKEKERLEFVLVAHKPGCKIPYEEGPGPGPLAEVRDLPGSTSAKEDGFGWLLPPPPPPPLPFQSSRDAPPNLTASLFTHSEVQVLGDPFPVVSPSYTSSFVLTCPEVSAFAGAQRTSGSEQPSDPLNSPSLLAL
# dFosB act-2 – enhances mouse delta FosB homodimer binding to DNA; shares compounds with dFosB act-1; purified delta FosB, TAMRA-CDK5 oligo fluorescence polarization; normalised: neutral wells 0, positive control 100; activation, % at 24.9 µM; 2,400 tested, under 10 active; AID 588690;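 active means highest replicate activation at or above 34% and every replicate reaching that threshold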;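 further: higher polarization means more probe DNA bound by delta FosB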
# An asterisk follows results filed as active; · = not tested or not shown.
SMILES,FGF22 binding,F508del corr,S100A4 MyoIIA,dFosB act-1,dFosB act-2
C[C@H](CO)N1C[C@H](C)[C@H](CN(C)C(=O)NC2CCCC2)Oc2cc(-c3cccnc3)ccc2S1(=O)=O,0,1,7,·,·
Cc1cc(C)c2sc(N(CCN(C)C)C(=O)CCS(=O)(=O)c3ccccc3)nc2c1,0,1,-10,21*,3
O=C(Nc1ccc2oc(-c3ccncc3)nc2c1)c1ccc(F)cc1,0,-3,-5,36*,3
COc1cc2[nH]c(=O)n(Cc3ccc(C(=O)NCCCN4CCC(C)CC4)cc3)c(=O)c2cc1OC,·,·,·,28*,4
Cc1cccc(CC2S/C(=N/N=C/c3ccco3)NC2=O)c1 (configuration not stated),0,1,-1,25*,-2
O=C(CC1CC1)N1CC(=O)N2[C@@H](CO)[C@@H](c3ccc(C#Cc4ccccc4)cc3)[C@@H]2C1,·,4,-16,·,·
COc1ccc(Cl)c2sc(N(CCN(C)C)C(=O)CCS(=O)(=O)c3ccc(C)cc3)nc12,0,-1,3,82*,3
C[C@@H]1CN([C@@H](C)CO)C(=O)Cc2cc(NS(=O)(=O)c3ccc(F)cc3)ccc2O[C@H]1CN(C)CC1CCCCC1,0,-1,2,·,·
COc1ccc(CC(=O)Nc2ccc(-c3noc(-c4ccc(Cl)cc4)n3)cc2)cc1,·,·,·,60*,7
COc1ccc(-c2nc(CS(=O)(=O)CC(=O)Nc3ccc(Cl)cc3)c(C)o2)cc1,0,4,4,45*,2
Cc1ccc(CNC(=O)Cn2nnc(C(=O)Nc3cc(C)ccc3C)c2N)cc1,0,0,-6,36*,0
COc1ccc(Cl)cc1Nc1nnc(-c2ccncc2)s1,0,3,-3,-3,·
C=CCn1c(SCC(=O)Nc2ccccc2OC)nc2c([nH]c3ccccc32)c1=O,0,2,0,44*,0
O=C(COc1ccc2c(-c3ccccc3)cc(=O)oc2c1)Nc1ccc(CN2CCOCC2)cc1,0,0,-1,27*,2
Cc1cccc(NC(=O)c2cc(S(=O)(=O)N3CCc4ccccc43)cn2C)c1C,0,4,-2,40*,-1
O=C(O)c1ccc(COc2ccccc2/C=C2/NC(=O)N(c3cccc(Cl)c3)C2=O)cc1,0,0,0,28*,4
Cc1ccc(C)c(NC(=O)COc2coc(CN3CCc4ccccc4C3)cc2=O)c1,0,-1,-11,0,·
CCCNC(=O)C[C@H]1C[C@H]2c3cc(NC(=O)CC4CC4)ccc3O[C@H]2[C@H](CO)O1,0,-2,7,·,·
C[C@@H]1CCCCO[C@@H](CN(C)S(=O)(=O)c2ccccc2)[C@H](C)CN([C@@H](C)CO)C(=O)c2cc(NS(C)(=O)=O)ccc2O1,0,-1,-20,·,·
COc1cc(/C=N/NC(=O)CCn2nnc3ccccc32)ccc1O,0,-1,-2,-4,·
C/C=C/c1ccc([C@H]2[C@@H](CO)N(Cc3ccc(F)cc3)[C@H]2CNC(C)=O)cc1,·,0,2,·,·
COc1ccccc1S(=O)(=O)N[C@H]1CC[C@@H](CCn2cc(C3CCCCC3)nn2)O[C@H]1CO,0,-3,-8,·,·
Cc1ccc(CNC(C)c2ccccc2)cc1 (configuration not stated),·,·,·,-6,·
N#Cc1ccc(C23CC4(C2)[C@H](CN(CC2CCCCC2)[C@@H]4c2ccccc2)C3c2ccc(Cl)nc2)cc1 (some centres not stated),0,3,-2,25*,0
COc1ccc(NC(=O)C2CCN(c3nc(-c4ccc(OC)cc4)no3)CC2)cc1,0,0,-1,29*,-6
SMILES,FGF22 binding,F508del corr,S100A4 MyoIIA,dFosB act-1,dFosB act-2
COc1cccc(CN2CC3(CCN(C)CC3)c3c(n(C)c4cc(OC)ccc34)[C@@H]2CO)c1,0,2,4,·,·
O=C(Nc1ccc(Cl)cc1)Nc1ccc(-c2cnco2)cc1,0,-1,4,39*,3
COc1ccccc1NC(=O)N[C@@H]1CC[C@@H](CCNS(=O)(=O)c2ccc(F)cc2)O[C@H]1CO,0,-1,-14,·,·
c1ccc(CN2CCOCC2)nc1,0,2,6,-3,·
COCC(=O)NC[C@@H]1[C@@H](c2ccc(C3=CCCC3)cc2)[C@H](CO)N1C(C)=O,·,-3,·,·,·
COc1ccc(OC)c(-c2cc(C(=O)Nc3ccc(F)cc3F)no2)c1,0,-2,-1,33*,6
CC(=O)c1cn(CC(=O)Nc2ccc(C)cc2C)c2ccccc12,·,·,·,28*,8
Cc1ccc([N+](=O)[O-])cc1S(=O)(=O)N1CCN(C)CC1,0,1,7,4,·
C[C@@H]1CCCCO[C@H](CN(C)Cc2ccc(Cl)c(Cl)c2)[C@H](C)CN([C@@H](C)CO)C(=O)c2cc(NC(=O)Cc3ccccc3)ccc2O1,1,1,5,·,·
Oc1ccc(C[C@H]2CNC(=S)N2CC2CCCN2C[C@H](Cc2ccc(O)cc2)N2C[C@H](Cc3ccccc3)N(CC3CCCCCC3)C2=S)cc1 (some centres not stated),0,0,-2,72*,3
Cc1ccc(Cn2nnc(C(=O)Nc3cc(C)ccc3C)c2N)cc1,·,·,·,-4,·
Cc1cc(C)cc(NC(=O)Cn2nnc(C(=O)NCc3cccs3)c2N)c1,0,0,3,58*,3
CCN(CC)CCN(C(=O)CCS(=O)(=O)c1ccccc1)c1nc2cc(C)cc(C)c2s1,0,2,0,43*,6
O=C(CSc1nnnn1-c1ccccc1)Nc1ncc(Cc2ccccc2Cl)s1,0,-4,3,39*,0
COc1ccccc1S(=O)(=O)N[C@@H]1CC[C@H](CCNC(=O)C2CCOCC2)O[C@H]1CO,0,-3,7,·,·
CN1CCN(C(=O)c2ccc(F)c(F)c2)CC1,0,3,1,-1,·
COc1cccc(NC(=O)C[C@H]2CC[C@H]3[C@H](COc4ccc(NC(=O)C5CCC5)cc4C(=O)N3C)O2)c1,·,-2,-3,·,·
O=C(C[C@H]1C=C[C@H](NC(=O)Nc2ccccc2F)[C@@H](CO)O1)NCc1ccc(F)cc1,0,-2,-2,·,·
O=c1[nH]c(-c2ccc3c(c2)OCO3)nc2c1sc(=S)n2-c1ccccc1,0,1,-1,-6,·
COc1ccc(NC(=O)Nc2ccc3c(c2)C(=O)N([C@@H](C)CO)C[C@H](C)[C@@H](CN(C)C(=O)C2CCCCC2)OCCCC[C@H](C)O3)cc1,-1,2,-4,·,·
c1ccc(CSCc2ccccc2)cc1,0,1,-2,0,·
Cc1ccc(NC(=O)Cn2nnc(C(=O)NCc3ccc(Cl)cc3)c2N)cc1F,0,1,-2,77*,1
O=C(Nc1ccc2c(c1)COC2=O)c1ccc(Cl)c(Cl)c1,0,2,0,38*,6
COCC(C)n1c(SCC(=O)Nc2cc(C)on2)nc2ccccc2c1=O (configuration not stated),·,-2,-2,-2,·

# From PubChem
